Test results reported in ChEMBL document CHEMBL2016541, “Synthesis and biological evaluation of isoxazolo[4,5-d]pyridazin-4-(5H)-one analogues as potent anti-inflammatory agents” (Bioorg Med Chem, 2012).
pIC50: −log10 of the molar value.

Legend:
Rattus norvegicus [1] = assay: Ulcerogenic activity in rat assessed as ulcer index at 0.14 mmol/kg, po after 6 hrs; type: toxicity, organism-based; details: in vivo
Outline: (§1)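 Rats fasted 24 h (water allowed), then dosed orally with 0.14 mmol/kg in 1.0 mL 1% methylcellulose; vehicle controls given. Euthanized by CO2 at 6 h. Stomachs opened along the greater curvature, rinsed, and ulcers measured under magnifier lenses. UI = summed ulcer length (mm) per stomach averaged over 4 rats; mean ± SEM; one-way ANOVA with Holm–Sidak.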

[2] = target: T1, Prostaglandin G/H synthase 2 (Homo sapiens, UniProt P35354); assay: Inhibition of human recombinant COX2 by fluorescence assay
T1 sequence (P35354 whole entry): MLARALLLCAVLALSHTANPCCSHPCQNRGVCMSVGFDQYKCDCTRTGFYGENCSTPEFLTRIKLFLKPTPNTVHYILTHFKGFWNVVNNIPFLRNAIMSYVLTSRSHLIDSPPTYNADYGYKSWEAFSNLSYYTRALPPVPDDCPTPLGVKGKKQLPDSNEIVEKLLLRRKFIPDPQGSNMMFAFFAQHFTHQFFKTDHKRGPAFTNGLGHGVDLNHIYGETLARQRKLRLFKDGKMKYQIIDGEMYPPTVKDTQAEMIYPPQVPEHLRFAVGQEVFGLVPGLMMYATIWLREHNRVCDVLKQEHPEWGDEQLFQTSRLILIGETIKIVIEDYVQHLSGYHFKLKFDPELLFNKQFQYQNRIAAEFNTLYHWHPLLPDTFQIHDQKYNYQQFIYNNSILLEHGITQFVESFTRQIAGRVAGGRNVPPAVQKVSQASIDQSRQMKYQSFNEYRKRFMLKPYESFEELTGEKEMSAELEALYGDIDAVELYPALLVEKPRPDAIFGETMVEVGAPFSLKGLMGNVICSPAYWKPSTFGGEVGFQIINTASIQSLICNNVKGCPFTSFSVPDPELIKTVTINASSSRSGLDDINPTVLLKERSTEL

[3] = Inhibition of potato 5-LOX by EIA; parameters: species or system Solanum tuberosum
Outline: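 Potato 5-LOX activity measured with an enzyme immunoassay (LOX assay kit). Mean of two determinations; deviation from the mean <10%.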

Rattus norvegicus [4] = assay: Antiinflammatory activity in rat assessed as inhibition of carrageenan-induced rat paw oedema at 0.14 mmol/kg, po after 3 hrs; type: functional
Outline: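 Carrageenan-induced paw edema in rats. Compounds given orally, suspended in 1% aqueous methylcellulose. Test compounds dosed at 0.14 mmol, equivalent to 30 mg/kg ibuprofen. Mean ± SEM, n = 4.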

Rattus norvegicus [5] = assay: Ulcerogenic activity in rat assessed as ulcer index at 30 mg/kg, po after 6 hrs; type: toxicity, organism-based; parameters: dose 30 mg/kg, route oral; details: in vivo; outline: as §1
Rattus norvegicus [6] = assay: Antiinflammatory activity in rat assessed as inhibition of carrageenan-induced rat paw oedema at 30 mg/kg, po after 3 hrs; type: functional
Outline: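 Carrageenan-induced paw edema in rats. Compounds given orally, suspended in 1% aqueous methylcellulose. Test compounds dosed at 0.14 mmol, equivalent to 30 mg/kg ibuprofen. […] Mean ± SEM, n = 4.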

| pIC50 [2] | pIC50 [3] | Compound | UI (Rattus norvegicus [1]) [mm] | further results |
| --- | --- | --- | --- | --- |
| < 4.00 | 4.14 | CCNc1nnc(Cn2nc(Cc3ccccc3)c3onc(C)c3c2=O)s1 | – | – |
| < 4.00 | 4.34 | COc1ccc(Cc2nn(Cc3nnc(Nc4ccccc4)s3)c(=O)c3c(C)noc23)cc1 | – | – |
| < 4.00 | 4.35 | Cc1noc2c(Cc3ccccc3)nn(Cc3n[nH]c(=S)n3-c3ccccc3)c(=O)c12 | – | – |
| 5.04 | 4.83 | CCn1c(Cn2nc(Cc3ccc([N+](=O)[O-])cc3)c3onc(C)c3c2=O)n[nH]c1=S | 0 | inhibition in vivo at 140 µmol/kg (Rattus norvegicus [4]): 38% |
| < 4.00 | 4.78 | Cc1noc2c(Cc3ccc([N+](=O)[O-])cc3)nn(Cc3n[nH]c(=S)n3-c3ccccc3)c(=O)c12 | – | – |
| 5.66 | 5.07 | CCn1c(Cn2nc(Cc3ccc(OC)cc3)c3onc(C)c3c2=O)n[nH]c1=S | – | – |
| – | 5.40 | O=C(O)/C=C/c1ccc(O)c(O)c1 [CAFFEIC ACID] | – | – |
| – | 5.96 | CC(c1cc2ccccc2s1)N(O)C(N)=O (stereo not drawn) [ZILEUTON] | – | – |

Further lines, the compound ahead of its results:

| Compound | pIC50 [2] | pIC50 [3] | UI (Rattus norvegicus [1]) [mm] | further results |
| --- | --- | --- | --- | --- |
| Cc1noc2c(Cc3ccccc3)nn(Cc3nnc(Nc4ccccc4)s3)c(=O)c12 | – | – | 0.5 | – |
| CNc1nnc(Cn2nc(Cc3ccc([N+](=O)[O-])cc3)c3onc(C)c3c2=O)s1 | – | – | 0.75 | – |
| Cc1noc2c(Cc3ccc([N+](=O)[O-])cc3)nn(Cc3n[nH]c(=S)n3C)c(=O)c12 | – | – | 0.25 | – |
| COc1ccc(Cc2nn(Cc3n[nH]c(=S)n3C)c(=O)c3c(C)noc23)cc1 | – | – | 0.25 | – |
| COc1ccc(Cc2nn(Cc3n[nH]c(=S)n3-c3ccccc3)c(=O)c3c(C)noc23)cc1 | – | – | 0 | – |
| CC(C)Cc1ccc(C(C)C(=O)O)cc1 (stereo not drawn) [IBUPROFEN] | – | – | – | UI (Rattus norvegicus [5]): 7 mm; inhibition in vivo at 30 mg/kg (Rattus norvegicus [6]): 18.5% |
